Measurements as given in ChEMBL document CHEMBL3864121, “Development of ebsulfur analogues as potent antibacterials against methicillin-resistant Staphylococcus aureus” (Bioorg Med Chem, 2016).
Activity calls are given as the source filed them.

Tests used:
Staphylococcus aureus [1] = assay: Antibacterial activity against methicillin-sensitive Staphylococcus aureus ATCC 6538 measured after overnight incubation by broth double-dilution method; type: functional
Summary of the method: (§1)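 MIC by broth double-dilution in liquid Mueller-Hinton medium. Values are reported in µg/mL.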

Staphylococcus aureus [2] = assay: Antibacterial activity against methicillin-sensitive Staphylococcus aureus ATCC 25923 measured after overnight incubation by broth double-dilution method; type: functional; summary of the method: as §1
Staphylococcus aureus [3] = assay: Antibacterial activity against methicillin-sensitive Staphylococcus aureus ATCC 29213 measured after overnight incubation by broth double-dilution method; type: functional; summary of the method: as §1
Staphylococcus aureus [4] = assay: Antibacterial activity against methicillin-resistant Staphylococcus aureus ATCC 33591 measured after overnight incubation by broth double-dilution method; type: functional; summary of the method: as §1
Staphylococcus aureus [5] = assay: Antibacterial activity against methicillin-resistant Staphylococcus aureus 1 measured after overnight incubation by broth double-dilution method; type: functional; summary of the method: as §1
Staphylococcus aureus [6] = assay: Antibacterial activity against methicillin-resistant Staphylococcus aureus 2 measured after overnight incubation by broth double-dilution method; type: functional; summary of the method: as §1
Staphylococcus aureus [7] = assay: Antibacterial activity against methicillin-resistant Staphylococcus aureus BRS3 measured after overnight incubation by broth double-dilution method; type: functional; summary of the method: as §1
Staphylococcus aureus [8] = assay: Antibacterial activity against methicillin-resistant Staphylococcus aureus C1 measured after overnight incubation by broth double-dilution method; type: functional; summary of the method: as §1
Staphylococcus aureus [9] = assay: Antibacterial activity against methicillin-resistant Staphylococcus aureus C2 measured after overnight incubation by broth double-dilution method; type: functional; summary of the method: as §1
Staphylococcus aureus [10] = assay: Antibacterial activity against methicillin-resistant Staphylococcus aureus C7 measured after overnight incubation by broth double-dilution method; type: functional; summary of the method: as §1
Staphylococcus aureus [11] = assay: Antibacterial activity against methicillin-resistant Staphylococcus aureus C14 measured after overnight incubation by broth double-dilution method; type: functional; summary of the method: as §1
Staphylococcus aureus [12] = assay: Antibacterial activity against methicillin-resistant Staphylococcus aureus C16 measured after overnight incubation by broth double-dilution method; type: functional; summary of the method: as §1
Staphylococcus aureus [13] = assay: Antibacterial activity against methicillin-resistant Staphylococcus aureus C19 measured after overnight incubation by broth double-dilution method; type: functional; summary of the method: as §1
Staphylococcus aureus [14] = assay: Antibacterial activity against methicillin-resistant Staphylococcus aureus G1 measured after overnight incubation by broth double-dilution method; type: functional; summary of the method: as §1
Staphylococcus aureus [15] = assay: Antibacterial activity against methicillin-resistant Staphylococcus aureus G6 measured after overnight incubation by broth double-dilution method; type: functional; summary of the method: as §1
Staphylococcus aureus [16] = assay: Antibacterial activity against methicillin-resistant Staphylococcus aureus G12 measured after overnight incubation by broth double-dilution method; type: functional; summary of the method: as §1
Staphylococcus aureus [17] = assay: Antibacterial activity against methicillin-resistant Staphylococcus aureus G14 measured after overnight incubation by broth double-dilution method; type: functional; summary of the method: as §1
Staphylococcus aureus [18] = assay: Antibacterial activity against methicillin-resistant Staphylococcus aureus NRS4 measured after overnight incubation by broth double-dilution method; type: functional; summary of the method: as §1
Staphylococcus aureus [19] = assay: Antibacterial activity against methicillin-resistant Staphylococcus aureus NRS51 measured after overnight incubation by broth double-dilution method; type: functional; summary of the method: as §1
Staphylococcus aureus [20] = assay: Antibacterial activity against methicillin-resistant Staphylococcus aureus NRS77 measured after overnight incubation by broth double-dilution method; type: functional; summary of the method: as §1
Staphylococcus aureus [21] = assay: Antibacterial activity against methicillin-resistant Staphylococcus aureus S14 measured after overnight incubation by broth double-dilution method; type: functional; summary of the method: as §1
Staphylococcus aureus [22] = assay: Antibacterial activity against methicillin-resistant Staphylococcus aureus S17 measured after overnight incubation by broth double-dilution method; type: functional; summary of the method: as §1
Staphylococcus aureus [23] = assay: Antibacterial activity against methicillin-resistant Staphylococcus aureus S22 measured after overnight incubation by broth double-dilution method; type: functional; summary of the method: as §1
Staphylococcus aureus [24] = assay: Antibacterial activity against methicillin-resistant Staphylococcus aureus S24 measured after overnight incubation by broth double-dilution method; type: functional; summary of the method: as §1
Staphylococcus aureus [25] = assay: Antibacterial activity against methicillin-resistant Staphylococcus aureus USA100 measured after overnight incubation by broth double-dilution method; type: functional; summary of the method: as §1
Staphylococcus aureus [26] = assay: Antibacterial activity against methicillin-resistant Staphylococcus aureus USA200 measured after overnight incubation by broth double-dilution method; type: functional; summary of the method: as §1
Staphylococcus aureus [27] = assay: Antibacterial activity against methicillin-resistant Staphylococcus aureus USA300 measured after overnight incubation by broth double-dilution method; type: functional; summary of the method: as §1
Staphylococcus aureus [28] = assay: Antibacterial activity against methicillin-resistant Staphylococcus aureus USA600 measured after overnight incubation by broth double-dilution method; type: functional; summary of the method: as §1
[29] = test system: Staphylococcus epidermidis; assay: Antibacterial activity against Staphylococcus epidermidis ATCC 35984 measured after overnight incubation by broth double-dilution method; type: functional; conditions: RP62A
Summary of the method: (§2)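 MIC by broth double-dilution in Mueller-Hinton medium. Re-testing at the time-kill inoculum used 1×10^6 CFU/mL.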

Enterococcus faecalis [30] = assay: Antibacterial activity against Enterococcus faecalis ATCC 29212 measured after overnight incubation by broth double-dilution method; type: functional; summary of the method: as §2
Enterococcus faecalis [31] = assay: Antibacterial activity against Enterococcus faecalis ATCC 49533 measured after overnight incubation by broth double-dilution method; type: functional; summary of the method: as §2
Enterococcus faecium = assay: Antibacterial activity against Enterococcus faecium BM4105-RF measured after overnight incubation by broth double-dilution method; type: functional; summary of the method: as §1
Enterococcus = assay: Antibacterial activity against Vancomycin-resistant Enterococcus measured after overnight incubation by broth double-dilution method; type: functional; summary of the method: as §1
Listeria monocytogenes = assay: Antibacterial activity against Listeria monocytogenes ATCC 19115 measured after overnight incubation by broth double-dilution method; type: functional; summary of the method: as §2
[32] = test system: Mycolicibacterium smegmatis; assay: Antibacterial activity against Mycobacterium smegmatis MC2-155 measured after overnight incubation by broth double-dilution method; type: functional; conditions: str. MC2 155; summary of the method: as §1
Staphylococcus aureus [33] = assay: Bacteriostatic activity against methicillin-resistant Staphylococcus aureus S22 at 0.5 times MIC measured up to 3 to 6 hrs by time kill analysis; type: functional
Staphylococcus aureus [34] = assay: Bacteriostatic activity against methicillin-resistant Staphylococcus aureus S22 at MIC measured up to 3 to 6 hrs by time kill analysis; type: functional
Staphylococcus aureus [35] = assay: Bacteriostatic activity against methicillin-resistant Staphylococcus aureus S22 at 4 times MIC measured after 24 hrs by time kill analysis; type: functional
Staphylococcus aureus [36] = assay: Antibiofilm activity against methicillin-sensitive Staphylococcus aureus ATCC 6538 assessed as reduction of biofilm at […] measured after 24 hrs by crystal violet staining based method relative to control; type: functional; parameters: scale not given: the % may be the effect or the level left
[37] = Cytotoxicity against mouse RBCs assessed as hemolysis up to […] measured after 1 hr; type: toxicity, Erythrocyte; conditions: mouse red blood cells, read-out: Activity
Mus musculus = species: Mus musculus; assay: Cytotoxicity against mouse RBCs assessed as hemolysis at 0.24 to 31.2 ug/ml measured after 1 hr; type: toxicity; conditions: erythrocyte
Summary of the method: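 Murine red blood cells were exposed to compounds at various concentrations, with amikacin as a control. Percent hemolysis was scored against untreated cells (0%) and 1% Triton X (100%).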

[38] = Cytotoxicity against HEK293 cells assessed as cell death at […] measured after 24 hrs by resazurin dye-based fluorescence analysis relative to untreated control; type: toxicity; conditions: human, hek293, 24 h
[39] = test system: Staphylococcus epidermidis RP62A; assay: Inhibition of thioredoxin reductase in Staphylococcus epidermidis ATCC 35984 assessed as induction of ROS production at 1 to 4 times MIC measured after 1 hr by DCFH-DA staining-based fluorescence microscopic analysis
Summary of the method: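 Untreated cells served as the negative control and 1 mM H2O2 as the positive control. Cells were stained with DCFH-DA (40 µg/mL) and ROS were visualized by fluorescence microscopy.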

Staphylococcus aureus [40] = assay: Antibacterial activity against methicillin-resistant Staphylococcus aureus S22 using 1 10^6CFU/ml measured after overnight incubation by broth double-dilution method; type: functional

CCCCCCCCn1sc2ccccc2c1=O
Non-Toxic: Activity (Mus musculus)
3.9 µg/mL: MIC (Staphylococcus aureus [26]) | MIC (Staphylococcus aureus [28])
≤ 20%: hemolysis at 1 h [37]
active: Activity (Staphylococcus aureus [33]) | Activity (Staphylococcus aureus [34]) | Activity (Staphylococcus aureus [35]) | Activity [39] | Activity (Staphylococcus aureus [40])
≤ 0.25 µg/mL: MIC (Staphylococcus aureus [14]) | MIC (Staphylococcus aureus [21])
1 µg/mL: MIC (Staphylococcus aureus [1]) | MIC (Staphylococcus aureus [2]) | MIC (Staphylococcus aureus [3]) | MIC (Staphylococcus aureus [6]) | MIC (Staphylococcus aureus [7]) | MIC (Staphylococcus aureus [8]) | MIC (Staphylococcus aureus [10]) | MIC (Staphylococcus aureus [11]) | MIC (Staphylococcus aureus [15]) | MIC (Staphylococcus aureus [16]) | MIC (Staphylococcus aureus [17]) | MIC (Staphylococcus aureus [18]) | MIC (Staphylococcus aureus [19]) | MIC (Staphylococcus aureus [20]) | MIC (Staphylococcus aureus [22]) | MIC (Staphylococcus aureus [23]) | MIC (Staphylococcus aureus [24]) | MIC [29] | MIC (Listeria monocytogenes)
2 µg/mL: MIC (Staphylococcus aureus [12]) | MIC (Staphylococcus aureus [25]) | MIC (Staphylococcus aureus [27]) | MIC (Enterococcus faecium) | MIC [32]
> 20%: Activity [38]
0.5 µg/mL: MIC (Staphylococcus aureus [4]) | MIC (Staphylococcus aureus [5]) | MIC (Staphylococcus aureus [9]) | MIC (Staphylococcus aureus [13]) | MIC (Enterococcus)
> 125 µg/mL: MIC (Enterococcus faecalis [30]) | MIC (Enterococcus faecalis [31])
40%: Activity (Staphylococcus aureus [36])
